# Screens from PubChem.
# SENP7 block: SENP7 protease inhibition; 330,000 tested, 1.5% active; recombinant SENP7, Z-RLRGG-aminoluciferin luminescence, 40 min; inhibition, % at 5 µM;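 active means inhibition above about 50% at the single test dose, limit read from the data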
# Target sequence (Q9BQF6 706-1050 limits assumed): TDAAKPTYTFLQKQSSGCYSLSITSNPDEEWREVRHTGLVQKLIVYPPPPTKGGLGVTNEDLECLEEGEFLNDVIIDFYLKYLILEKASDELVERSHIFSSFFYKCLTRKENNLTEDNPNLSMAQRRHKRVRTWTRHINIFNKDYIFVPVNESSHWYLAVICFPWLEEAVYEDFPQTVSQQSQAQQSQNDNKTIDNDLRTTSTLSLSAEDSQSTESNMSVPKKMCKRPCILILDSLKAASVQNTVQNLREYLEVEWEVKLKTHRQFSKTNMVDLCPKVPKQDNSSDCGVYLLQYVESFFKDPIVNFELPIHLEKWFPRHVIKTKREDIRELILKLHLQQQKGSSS
# HSP90 refold inh: HSP90 refolding inhibition in rabbit reticulocyte lysate | luciferase refolding luminescence, 3 h | inhibition, % at 5.6 µM | 290,000 tested, 0.91% active | AID 1789;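 active means inhibition above the screen-wide mean plus 3 SD, computed separately per campaign, cut at about 16% in these data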;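 further: inhibitors lower the luminescence because luciferase stays unfolded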
# SENP1 inh: blocks the human SENP1 SUMO protease catalytic domain. inhibition, % at 10 µM. Q9P0U3. recombinant SENP1 catalytic domain, CyPet-SUMO1-YPet FRET cleavage. AID 624204. 360,000 tested, 0.21% active;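 active means inhibition at least 30% at 10 µM, raw YFP signal under a set limit, fluorescence ratio 0.5 to 1.5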
# Target sequence (Q9P0U3 419-644 limits assumed): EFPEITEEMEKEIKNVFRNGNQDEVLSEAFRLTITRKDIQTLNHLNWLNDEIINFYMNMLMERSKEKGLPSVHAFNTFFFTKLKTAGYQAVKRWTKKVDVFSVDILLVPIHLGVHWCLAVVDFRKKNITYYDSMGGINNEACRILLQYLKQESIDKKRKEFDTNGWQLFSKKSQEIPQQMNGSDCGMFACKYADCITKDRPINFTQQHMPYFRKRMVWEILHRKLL
#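 Assay system: hSENP1 catalytic domain, recombinant. Amount: SENP1 enzyme, 20 pM final. Schedule: 50 min reaction, RT, dark. Technique: FRET, CFP and YFP emission. Control set: no-enzyme wells low, DMSO-plus-enzyme wells high control.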
# SENP8 block-1: inhibitors of human SENP8 protease | Q96LD8 | purified SENP8, Z-RLRGG-aminoluciferin cleavage, luminescence | inhibition, % at 10 µM | 330,000 tested, 1.2% active | AID 2540; in the data active means inhibition above about 50%
# SENP6 block: SENP6 protease inhibition; inhibition, % at 10 µM; 330,000 tested, 1.8% active; Recombinant SENP6 catalytic domain, aminoluciferin luminescence; Q9GZR1;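 active means inhibition above about 50% at the single tested dose, limit read from the data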
# SENP8 block-2: blocks human SENP8 cleavage of Nedd8 substrate. inhibition, % at 20 µM. 360,000 tested, 0.64% active. Q96LD8. recombinant SENP8, Nedd8 substrate fluorescence; in the data active means inhibition mostly above about 40%, no sharp cut-off; inactive means mostly below about 27%
# SENP8 conf: human SENP8 inhibition, confirmed; inhibition, % at 12.5 µM; 6,200 tested, 40% active; shares compounds with SENP7 block; Recombinant SENP8, Z-RLRGG-aminoluciferin luminescence, 60 min; AID 488912;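 active means mean inhibition across replicates above about 50%, limit read from the data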
# SENP6 confirm: confirmation of human SENP6 protease inhibitors; shares compounds with SENP7 block; recombinant SENP6, Z-RLRGG-aminoluciferin luminescence; inhibition, % at 12.5 µM; 6,200 tested, 58% active; AID 488915
# SENP7 confirm: human SENP7 inhibition, confirmed | 6,200 tested, 69% active | inhibition, % at 12.5 µM | AID 488917 | recombinant SENP7, Z-RLRGG-aminoluciferin luminescence, 40 min | shares compounds with SENP7 block
# Casp3 SENP sel: selectivity test for SENP inhibitors: human caspase-3 inhibition; shares compounds with SENP7 block; purified caspase-3, Z-DEVD-aminoluciferin luminescence, 60 min; inhibition, % at 12.5 µM; 6,200 tested, 60% active; AID 488918;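 active means mean inhibition above about 50%, limit read from the data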
# Luc interf: interferes with luciferase luminescence in SENP counter-screen; Pre-incubated SENP8/Z-RLRGG-aminoluciferin, luciferase luminescence interference; shares compounds with SENP7 block; inhibition, % at 12.5 µM; 6,200 tested, 39% active;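 active means mean inhibition above about 50% when retested at one dose, limit read from the data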
# A number is an active result; – = inactive; · = not tested or not shown; ! = a repeat was not active. This is a sample that favours compounds with a hit; in the whole collection about 2.9% have one here.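 How the source made its calls, unless noted: active means mean inhibition above about 50% in the one-dose retest (limit read from the data); inactive means the rest.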
SMILES,SENP7 block,HSP90 refold inh,SENP1 inh,SENP8 block-1,SENP6 block,SENP8 block-2,SENP8 conf,SENP6 confirm,SENP7 confirm,Casp3 SENP sel,Luc interf
CN(CC(=O)Nc1ccccc1Cl)CC(=O)N(C)c1c(N)n(Cc2ccccc2)c(=O)[nH]c1=O,–,·,–,–,–,–,·,·,·,·,·
CC(CCc1ccco1)NC(=O)CCc1nnc2ccc(NCc3ccc(Cl)cc3)nn12 (stereo not given),–,–,–,–,–,–,·,·,·,·,·
Nc1ccn(C2OC(COC(=O)C34CC5CC(CC(C5)C3)C4)C(O)C2O)c(=O)n1 (stereo not given),·,·,–,·,·,–,·,·,·,·,·
Cc1ccc(C(=O)Nc2ccc3c(c2)CCC3)o1,80,–,–,68,82,–,72,68,92,82,78
CCn1cc(C(=O)NC2CCCCCC2)c(=O)c2ccc(C)nc21,–,–,–,–,–,–,·,·,·,·,·
Cc1cc(C)c(C(=O)C2OC(=O)C(C)(C)C(=O)C2(C)C)c(C)c1 (stereo not given),–,–,–,–,–,–,·,·,·,·,·
Clc1ccc(-c2nc(-c3ccccn3)no2)cc1Cl,98,–,–,96,92,–,91,94,98,93,76
O=C(Nc1cccc(Oc2ccc(C(=O)O)c(C(=O)O)c2)c1)c1ccc(-c2ccccc2)cc1,–,–,–,–,71.7,–,51.2,–,64.3,50.5,68.2
CC(=O)N1CCn2c3c(c(=O)c4cc(C)ccc42)CCC31 (stereo not given),–,–,–,–,55.0,–,–,–,–,–,–
O=C(/C=C/c1cccnc1)c1ccccc1O,–,–,–,–,–,–,·,·,·,·,·
COc1ccc(C2Nc3ccccc3C(=O)N2Cc2ccco2)cc1CN1C(=O)c2ccccc2C1=O (stereo not given),66!,–,–,–,–,–,–,–,–,–,–
Cc1ccc(NC(=O)c2ccccc2F)nc1,51,–,–,–,74,–,–,58,85,86,–
CSc1ccc(C2C(C(=O)c3ccco3)=C(O)C(=O)N2c2nnc(SC)s2)cc1 (stereo not given),–,–,–,–,75,–,–,–,–,–,–
NNC(=O)c1ccc(COc2cccc3ccccc23)cc1,–,–,–,–,–,–,·,·,·,·,·
Cc1cc(C)c2c(N)c(C(=O)N3CCc4ccccc4C3)sc2n1,–,–,–,–,–,–,·,·,·,·,·
CC(=O)c1cc(O)c2ccccc2c1O,–,–,–,–,60,–,–,–,–,–,–
c1ccc2c(c1)Cn1c-2nc2ccccc21,91,–,–,81,92,–,90,88,99,95,86
O=C(Nc1cccnc1)c1ccc(Oc2ccccc2)cc1,89.0,–,–,78.3,90.4,–,85.0,87.6,98.4,85.2,70.2
Cc1ccc(-c2cc(C(=O)Nc3cc(C)ccc3O)no2)cc1,·,–,–,·,·,–,·,·,·,·,·
COc1ccc(-c2cc(C(=O)Nc3ccc(C)c(C)c3)no2)cc1,–,–,–,–,–,–,·,·,·,·,·
Cn1c(=O)c2c(nc(NCCNC(=O)c3ccco3)n2Cc2ccccc2)n(C)c1=O,–,–,–,–,–,–,·,·,·,·,·
CCN(CCn1cccn1)C(=O)C1CCC(=O)N(CCc2cccc(F)c2)C1 (stereo not given),–,–,–,–,–,–,·,·,·,·,·
Cc1ccc2nc(NC(=O)c3ccccc3F)sc2c1,91,–,–,81,86,–,–,76,50,64,–
CN(C)c1ccc(-c2nnc(-c3cccs3)o2)cc1,79,–,–,60,72,–,–,51,76,–,–
O=C(COC(=O)Cn1cnc2ccccc21)Nc1cc2c(cc1Cl)C(=O)c1ccccc1C2=O,90,–,–,61,71,–,58,67,86,73,–
SMILES,SENP7 block,HSP90 refold inh,SENP1 inh,SENP8 block-1,SENP6 block,SENP8 block-2,SENP8 conf,SENP6 confirm,SENP7 confirm,Casp3 SENP sel,Luc interf
COc1cccc(OC)c1C(=O)Nc1ccc2c(c1)OCCO2,–,–,–,–,–,–,·,·,·,·,·
CC(=O)Nc1ccc(S(=O)(=O)NC2=C(N3CCN(C)CC3)C(=O)c3ccccc3C2=O)cc1,–,–,–,–,–,–,·,·,·,·,·
O=C(COC(=O)c1cccnc1Cl)c1ccccc1,65,–,–,–,78,–,56,53,87,86,71
O=c1c2ccccc2cnn1-c1ccc(Br)cc1,66,–,–,–,58,–,–,–,67,67,–
CC(=O)Nc1ccc(NC(=O)C2CCN(S(C)(=O)=O)CC2)cc1,·,·,–,·,·,–,·,·,·,·,·
O=C(Nc1csc([N+](=O)[O-])c1)Nc1ccccc1Cl,–,–,–,–,–,–,·,·,·,·,·
O=C(Nc1ccc(Br)cn1)c1ccc(Br)s1,–,–,–,–,50,–,–,–,77,–,–
CS(=O)(=O)c1ccc2sc(NC(=O)c3cc4ccccc4o3)nc2c1,–,–,–,–,77.4,–,–,–,–,–,–
COCCNC(=O)c1c(N)n(-c2ccccc2)c2nc3ccccc3nc12,–,–,–,–,62,–,–,–,–,–,–
c1ccc(-c2noc(C3CCC3)n2)nc1,–,–,–,–,–,–,·,·,·,·,·
COC(=O)c1ccc(COc2ccc3c4c(c(=O)oc3c2)CCC4)o1,58,–,–,70,77,–,–,–,–,–,–
Cc1ccn2c(c1)nc(=S)n2C(=O)c1ccccc1,75.6,–,–,–,60.0,–,–,52.1,76.1,–,–
O=C(O)c1ccc2nc(C(F)(F)F)[nH]c2c1,–,–,–,–,–,–,·,·,·,·,·
O=C(Nc1ccc2c(c1)OCCO2)C(=O)c1c[nH]c2ccccc12,99,–,–,82,87,–,79,78,101,86,92
O=C1CSC(c2ccccc2)N1c1nnc(C23CC4CC(CC(C4)C2)C3)s1 (stereo not given),·,–,·,·,·,·,·,·,·,·,·
COc1ccc(-c2nc3ccc([N+](=O)[O-])cc3o2)cc1,69,–,–,–,–,–,–,–,–,–,–
COc1ccc(-c2nnc(C3CCN(S(=O)(=O)c4ccccc4)CC3)o2)cc1,–,–,–,–,–,–,·,·,·,·,·
c1ccc(CCc2nc(-c3ccccn3)no2)cc1,–,–,–,–,–,–,·,·,·,·,·
CC(NCC(=O)Nc1ccccc1C(=O)NC1CC1)c1ccc(F)cc1F (stereo not given),–,·,–,–,–,–,·,·,·,·,·
Cn1c2ccccc2c(=O)c2ccc(NCCc3cccs3)cc21,–,·,–,66,68,–,81,88,97,79,–
